Bioassay records from PubChem.
bIAP inh – bovine intestinal alkaline phosphatase inhibitors, primary screen, selectivity assay for TNAP inhibitor project, biochemical, bovine IAP, CDP-star luminescence. alkaline phosphatase, intestinal [Bos taurus]. purified bovine IAP, 30 min. inhibition, % at 20 µM. 190,000 tested, under 10 active. AID 1019, 2008;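 active = over 50% inhibition of intestinal alkaline phosphatase at 20 µM in the single-dose screen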
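Incubation: 30 min reaction at room temperature / Material: purified bovine intestinal alkaline phosphatase (IAP) enzyme / Input: enzyme at 1/65,000,000 dilution / Dosing: 20 µM single dose / Signal: CDP-star luminescence signal / Reagent: CDP-star chemiluminescent phosphatase substrate, 30 µM final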
bIAP activator – bovine intestinal alkaline phosphatase activators, primary screen, biochemical, bovine IAP, CDP-star luminescence | purified bovine IAP, 30 min; stronger effect = higher value; fold of DMSO-control signal, blank-subtracted | activation factor at 20 µM | 0.17% of 200,000 active;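 active = activation factor of 2 or more at 20 µM, a signal rise over negative controls twice the positive control's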
mIAP act – activators of mouse IAP, primary screen, biochemical, luminescence, uHTS; 0.24% of 330,000 active; AID 2805, 2010; intestinal alkaline phosphatase [Mus musculus]; activation factor at 10 µM; muIAP, CDP-Star luminescence, 30 min; stronger effect = higher value; 1 = vehicle-only enzyme signal, 0 = enzyme-free wells;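 active = activation factor of at least 2 at 20 µM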
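also added = chemiluminescent substrate CDP-Star | test system = mouse IAP enzyme | signal = chemiluminescence readout | compound = DMSO-dissolved test compounds | incubation = 30 min at room temperature | benchmarks = DMSO wells, no-enzyme wells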
mIAP block – inhibitors of mouse IAP, primary screen, biochemical, luminescence, uHTS. inhibition, % at 10 µM. purified mouse IAP, CDP-Star luminescence, 30 min. intestinal alkaline phosphatase [Mus musculus]. 0.2% of 330,000 active;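 active = inhibition of at least 40% at 10 µM in the primary screen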;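 note: plate controls were DMSO with enzyme for no effect and no enzyme wells for full effect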
hIAP inh – human IAP inhibitors, primary screen, biochemical, luminescence, uHTS | Intestinal-type alkaline phosphatase (Homo sapiens), P09923 | purified IAP, CDP-Star luminescence, 30 min | inhibition, % at 10 µM | 0.12% of 330,000 active | AID 2544, 2010;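 active = inhibition reaching a set limit with compound at 10 µM in the primary screen, cut at about 35% in these data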;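 note: plate controls were DMSO wells with enzyme for no effect and no-enzyme buffer wells for full effect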
Target sequence (P09923 whole entry, looked up): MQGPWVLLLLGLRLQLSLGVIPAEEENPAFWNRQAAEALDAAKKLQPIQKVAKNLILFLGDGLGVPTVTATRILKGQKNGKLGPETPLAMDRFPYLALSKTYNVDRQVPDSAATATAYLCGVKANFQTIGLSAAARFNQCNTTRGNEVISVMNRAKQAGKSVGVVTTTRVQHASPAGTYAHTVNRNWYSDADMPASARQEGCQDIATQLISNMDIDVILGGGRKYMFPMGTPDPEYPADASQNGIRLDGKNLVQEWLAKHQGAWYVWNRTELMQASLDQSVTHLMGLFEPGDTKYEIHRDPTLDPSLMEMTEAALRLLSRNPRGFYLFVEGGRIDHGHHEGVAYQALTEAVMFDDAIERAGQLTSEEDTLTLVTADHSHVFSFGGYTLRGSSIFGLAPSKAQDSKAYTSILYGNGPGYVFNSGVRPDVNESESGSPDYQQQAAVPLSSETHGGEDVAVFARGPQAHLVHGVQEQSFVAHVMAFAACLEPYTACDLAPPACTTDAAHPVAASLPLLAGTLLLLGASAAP
hIAP activ – human IAP activators, primary screen, biochemical, luminescence, uHTS. Intestinal-type alkaline phosphatase (Homo sapiens), P09923. purified human IAP, CDP-Star luminescence, 30 min; stronger effect = higher value; 1 = vehicle-only enzyme, 0 = enzyme-free background. activation factor at 10 µM. 0.16% of 330,000 active. AID 2524, 2010;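 active = activation factor of the enzyme at least 2-fold when tested at 20 µM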
hIAP act confirm – human IAP activators, confirmation, biochemical, luminescence, single concentration, uHTS hits; AID 434926, 2010; purified IAP, CDP-Star luminescence, 30 min; stronger effect = lower value; activation (%Activity, negative = activation), % at 8.3 µM; 10% of 880 active; shares compounds with hIAP activ;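 active = at least twofold enzyme activation in any of six single-dose repeats, which the averaged readout prints as negative percent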
The depositor's hits bear a star; . = not tested or not shown; + = active, no number. Compounds with a hit are over-represented: about 0.79% of the library has one in this group of screens.

SMILES | bIAP inh | bIAP activator | mIAP act | mIAP block | hIAP inh | hIAP activ | hIAP act confirm
Cc1ccc(O)c(/C=N/NC(=O)c2[nH]ncc2Br)c1 | 5 | 1 | 0.79 | 21 | -123 | 2.2* | 23
COc1cccc(/C=N/Nc2ccc([N+](=O)[O-])cc2)c1O | . | . | 0.86 | 14 | 37* | 0.63 | -19
CCCCCCc1c(C)nc(-n2[nH]c(C)c(CCO)c2=O)[nH]c1=O | -19 | 1.2 | 0.84 | 16 | -128 | 2.3* | -56
O=C(NNC(=O)c1ccc(Br)o1)c1csc(N2CCOCC2)n1 | . | . | 0.89 | 11 | -115 | 2.2* | 10
CCOC(=O)C1CCCN(C(=S)NC(=O)/C=C/c2ccc(F)cc2)C1 (stereo not given) | . | . | 1 | 0 | 39* | 0.61 | 2
Cc1cc(C(=O)CSc2nnc(C3CC3)n2C2CC2)c(C)n1C(C)C | . | . | 0.92 | 8 | -6 | 1.1 | .
COc1ccc(C(=O)NCC(=O)NCC(c2ccco2)N(C)C)cc1OC (stereo not given) | 9 | 0.9 | 0.96 | 4 | 44* | 0.56 | 6
O=C(OCc1nnc(-c2ccc([N+](=O)[O-])cc2)o1)C1CCN(C(=O)c2ccc(F)cc2)CC1 | . | . | 1 | -3 | -12 | 1.1 | .
Fc1ccc(CNC(=S)NCc2ccccc2)cc1 | . | . | 1.3 | -26 | -11 | 1.1 | .
O=C1CC(c2ccccc2)n2nc(NC(=O)c3ccccn3)nc2N1 (stereo not given) | -68 | 1.7 | 1 | -5 | -137 | 2.4* | 9
CC(C)Nc1nc(NC(C)C)nc(Oc2ccc(OCc3ccccc3)nn2)n1 | 3 | 1 | 1 | -3 | 37* | 0.63 | -39
CCOc1cccc(/C=N/NC(=O)c2cc(-c3cccn3C)n[nH]2)c1O | -12 | 1.1 | 0.79 | 21 | -162 | 2.6* | 23
N#CCCN(C(=O)COC(=O)c1ccc(S(=O)(=O)N2CCCC2)cc1)c1cccc(Cl)c1 | . | . | 1 | -3 | 10 | 0.9 | .
Cc1cc(NC(=O)CSc2ncnc3sccc23)no1 | -4 | 1 | 0.98 | 2 | 6 | 0.94 | .
NC(=O)C(c1ccccc1)c1ccc(C(=O)c2ccccc2)cc1 (stereo not given) | . | . | 0.93 | 7 | -9 | 1.1 | .
O=C(c1ccco1)N1CCN(c2nc(-c3ccc(F)cc3)cs2)CC1 | -10 | 1.1 | 0.81 | 18 | -100 | 2* | 3
COc1ccc(N2CC(C(=O)NCCC3=CCCCC3)CC2=O)c(OC)c1 (stereo not given) | . | . | 0.97 | 3 | -2 | 1 | .
CCN(CC)CCNc1ncnc2c1[nH]c1ccc(OC)cc12 | . | . | 1.1 | -11 | -12 | 1.1 | .
N#Cc1ccccc1S(=O)(=O)N1CCN(CC(=O)NCC2(N3CCOCC3)CCCCC2)CC1 | . | . | 1.1 | -11 | -10 | 1.1 | .
CCC(C)(C)NC(=O)C(c1cccs1)N(C(=O)c1ccn[nH]1)c1ccccc1 (stereo not given) | -133 | 2.3* | 1 | -1 | 5 | 0.95 | .
CCCN1C2CCCC1CC(NC(=S)Nc1cccc(C)c1C)C2 (stereo not given) | . | . | 1.1 | -7 | -17 | 1.2 | .
c1ccc(-c2nnc(CN3CCC4(CC3)OCCO4)o2)cc1 | 7 | 0.9 | 0.96 | 4 | 41* | 0.59 | 30
CC(=O)Nc1ccc(S(=O)(=O)NCC(=O)NNC(=O)c2csc(N3CCOCC3)n2)cc1 | . | . | 0.77 | 23 | -113 | 2.1* | -39
COc1ccc(-n2nc3c(N4CCC(C(=O)NCc5cccc(C)c5)CC4)nnc(C)c3c2C)cc1 | . | . | 1.3 | -27 | -121 | 2.2* | -42
Cc1cccc(CCNS(=O)(=O)c2ccc3c(c2)NC(=O)CS3)c1 | . | . | 1 | -4 | -8 | 1.1 | .
SMILES | bIAP inh | bIAP activator | mIAP act | mIAP block | hIAP inh | hIAP activ | hIAP act confirm
C[C@@]12C(=O)Nc3cc(F)c(F)cc3C(=O)N1[C@H]1c3cc(Cl)ccc3OC[C@@H]1[C@@H]2c1ccccc1 | . | . | 0.93 | 7 | 0 | 1 | .
COC(=O)c1ccn(Cc2ccccc2Cl)n1 | 24 | 0.8 | . | . | . | . | .
CCCCC(CC)C(=O)Nc1cc(=O)[nH]c2nc3ccccc3n12 (stereo not given) | . | . | 0.96 | 4 | -102 | 2* | 5
CCc1ccc(CN(C)C(=O)c2cc(COc3ccc(OC)cc3Cl)on2)nc1 | . | . | 0.97 | 3 | -13 | 1.1 | .
Cc1cc(NCCCn2ccnc2)n2nc(-c3ccc(F)cc3)cc2n1 | -44 | 1.4 | 1 | -2 | -22 | 1.2 | .
O=C(NC(=S)NNC(=O)c1ccc(Cl)cc1Cl)c1cccnc1 | -3 | 1 | 0.73 | 27 | -5 | 1.1 | .
C=CCn1c(O)c(N=Nc2ccccc2O)c2ccccc21 | . | . | 0.79 | 21 | -120 | 2.2* | 36
CC(=O)Nc1cccc(NC(=O)Nc2ccc(C)c(Cl)c2)c1 | -2 | 1 | 2.1* | -111 | -18 | 1.2 | .
CC(=O)Nc1cccc(-c2csc(N)n2)c1 | 6 | 0.9 | 1.1 | -6 | -16 | 1.2 | .
CCC(=O)OCCNc1cc(SCCC(=O)OC)c2nonc2c1[N+](=O)[O-] | 14 | 0.9 | 0.88 | 12 | -4 | 1 | .
O=C(CCN1CCN(Cc2ccccc2)CC1)NNC(=O)Nc1cccc(C(F)(F)F)c1 | . | . | 0.95 | 4 | -102 | 2* | 0
COc1ccc(CCNC(=O)/C=C/c2ccc(S(=O)(=O)N3CCOCC3)cc2)cc1 | . | . | 0.94 | 6 | -25 | 1.2 | .
COc1ccc(S(=O)(=O)N(C)C[C@H]2Oc3ccc(NC(=O)Nc4ccc(C(F)(F)F)cc4)cc3C(=O)N([C@H](C)CO)C[C@@H]2C)cc1 | . | . | 1.4 | -39 | -14 | 1.1 | .
Cc1ccsc1C(=O)NNC(=S)NC1CCCCC1 | . | . | 0.97 | 3 | -127 | 2.3* | 49
CCn1c(SCC(=O)Nc2cc(C)on2)nc2c(c1=O)SCC2 | . | . | 0.95 | 5 | 8 | 0.92 | .
CCOc1ccc(NC(=O)CN(C)C(=O)CCCc2c[nH]c3ccccc23)cc1OCC | . | . | 1.1 | -12 | 8 | 0.92 | .
O=C(COc1ccccc1)NCC(=O)N/N=C/c1ccc(O)cc1O | . | . | 1 | 0 | -105 | 2.1* | -4
Cc1ccc(NC(=O)CCC(=O)NNC(=S)Nc2ccc(F)cc2F)cc1C | . | . | 1 | 0 | -123 | 2.2* | 7
COc1ccc(N2CCN(C(=O)COC(=O)c3oc4ccc(OC)cc4c3C)CC2)cc1 | . | . | 0.94 | 6 | -10 | 1.1 | .
CSc1nnc(-c2ccccc2)c(-c2ccccc2)n1 | . | . | 1 | -5 | -19 | 1.2 | .
